From ChEMBL document CHEMBL5321214, “Targeting the multifaceted neurotoxicity of Alzheimer's disease by tailored functionalisation of the curcumin scaffold” (Eur J Med Chem, 2023)
Activity calls are given as the source filed them. The calls are words filed in the database; no cut-off is given here.

Tests used:
Microglia [1] = experiment: Antiinflammatory activity against Sprague-Dawley rat microglial cells assessed as inhibition of LPS-induced IL-1 beta production at 1 to 20 uM pretreated with compound for 1 hr followed by LPS stimulation for 24 hrs by ELISA; type: functional, cell-based; settings: dose 1-20 µM, time 25.0 hrs
Summary of the method: (§1)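 Primary cortical rat microglia in DMSO (≤0.1%) or vehicle for 1 h, then 100 ng/mL LPS for 24 h. TNF-α and IL-1β in culture medium by ELISA against standard curves (pg/mL), expressed as % of LPS-stimulated cultures. Mean ± SEM of 3 independent experiments; one-way ANOVA, Holm-Sidak test.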

Microglia [2] = experiment: Antiinflammatory activity against Sprague-Dawley rat microglial cells assessed as inhibition of LPS-induced TNF-alpha production at 1 to 20 uM pretreated with compound for 1 hr followed by LPS stimulation for 24 hrs by ELISA; type: functional, cell-based; settings: dose 1-20 µM, time 25.0 hrs; summary of the method: as §1
[3] = Effect on TNF-alpha release in Sprague-Dawley rat microglial cells at 20 uM by ELISA; type: toxicity, cell-based; settings: microglia; summary of the method: as §1
[4] = Effect on IL-1 beta release in Sprague-Dawley rat microglial cells at 20 uM by ELISA; type: toxicity, cell-based; settings: microglia; summary of the method: as §1
Microglia [5] = experiment: Cytotoxicity against Sprague-Dawley rat microglial cells assessed as effect on cell viability at 1 to 20 uM incubated for 24 hrs by MTT assay; type: toxicity, cell-based; settings: dose 1-20 µM
Summary of the method: (§2)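 Primary rat microglia, 6×10^4 cells/well, switched to serum-free medium 1 h before 24 h exposure (1–20 μM, DMSO ≤0.1%). MTT 0.18 mg/mL for 4 h at 37 °C, formazan dissolved in DMSO, absorbance 570 nm (reference 630 nm). Vehicle-treated cells = 100% viability.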

[6] = Toxicity against Drosophila W1118 assessed as proportion of eclosed-flies at 50 uM measured after 72 hrs
Drosophila [7] = experiment: Antioxidant activity in Spastin Drosophila (Tubulin/Gal4 RNAi DSpast) neurodegenerative model assessed as decrease in intracelluar ROS level in A2 muscle at 10 uM flies raised in compound-enriched food by DHE staining based fluorescence analysis; type: functional, organism-based
Summary of the method: (§3)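 Spastin-RNAi (Tubulin-Gal4 cross, 28 °C) third-instar larvae raised on compound-enriched food, dissected in HL3, stained 30 min with 30 μM DHE, fixed in 4% PFA, DAPI counterstained. Confocal imaging (DHE 580–630 nm); two 2500 μm² ROIs per muscle or two 1900 μm² ROIs per brain, 10–15 larvae per group; DHE/DAPI ratio.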

Microglia [8] = experiment: Antiinflammatory activity against Sprague-Dawley rat microglial cells assessed as inhibition of LPS-induced TNF-alpha production at 1 to 5 uM pretreated with compound for 1 hr followed by LPS stimulation for 24 hrs by ELISA; type: functional, cell-based; settings: dose 1-5 µM, time 25.0 hrs; summary of the method: as §1
[9] = Toxicity against Drosophila W1118 assessed as proportion of eclosed-flies at 10 uM measured after 72 hrs
[10] = Toxicity against Drosophila W1118 assessed as minimum toxic concentration by measuring eclosion rate measured for 72 hrs
[11] = Toxicity against Drosophila W1118 assessed as proportion of eclosed-flies at 30 uM measured after 72 hrs
Microglia [12] = experiment: Antiinflammatory activity against Sprague-Dawley rat microglial cells assessed as downregulation of IL-1 beta mRNA expression at 5 uM pretreated with compound for 1 hr followed by LPS stimulation for 6 hrs by real-time PCR analysis; type: functional, cell-based; settings: time 7.0 hrs
Summary of the method: (§4)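 Primary cortical microglia (postnatal day 1 rat pups, shaken off mixed glial cultures, ~97% Iba1-positive). Compound (DMSO ≤0.1%) for 1 h, then 100 ng/mL ultra-pure E. coli LPS for 6 h. QIAzol RNA extraction, SuperScript IV reverse transcription, real-time PCR. Mean ± SEM, n = 3 in triplicate; one-way ANOVA, Holm-Sidak test.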

[13] = Effect on IL-1 beta release in Sprague-Dawley rat microglial cells at 5 uM by ELISA; type: toxicity, cell-based; settings: microglia; summary of the method: as §1
[14] = target: Keap1/Nrf2 (Homo sapiens) (UniProt Q16236+Q14145); experiment: Activation of Keap1/Nrf2 in human SH-SY5Y cells assessed as Nrf2 nuclear translocation by measuring increase in nuclear to cytosolic Nrf2 ratio at 2.5 uM incubated for 3 hrs by western blot analysis; type: cell-based
Summary of the method: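 SH-SY5Y seeded 2×10^6 cells/dish, grown 24 h, then exposed 3 h at 37 °C, 5% CO2. Nuclear and cytosolic fractions immunoblotted for Nrf2, membranes stripped and reprobed for β-actin and lamin B1 as loading references. Mean ± SEM of three independent experiments; one-way ANOVA with Dunnett's test.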

Microglia [15] = experiment: Cytotoxicity against Sprague-Dawley rat microglial cells assessed as decrease in cell viability at 10 uM incubated for 24 hrs by MTT assay; type: toxicity, cell-based; summary of the method: as §2
Microglia [16] = experiment: Antiinflammatory activity against Sprague-Dawley rat microglial cells assessed as downregulation of NLRP3 mRNA expression at 5 uM pretreated with compound for 1 hr followed by LPS stimulation for 6 hrs by real-time PCR analysis; type: functional, cell-based; settings: time 7.0 hrs; summary of the method: as §4
SH-SY5Y [17] = experiment: Antioxidant activity in human SH-SY5Y cells assessed as increase in intracellular GSH level at 2.5 uM incubated for 24 hrs by […] fluorescence analysis; type: functional
Summary of the method: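 SH-SY5Y (2×10^4 cells/well) grown 24 h, then exposed to 2.5 μM for 24 h at 37 °C. Fluorescent probe added 30 min at 37 °C; read at ex 355/em 460 nm. GSH (μM) from a GSH standard curve. Mean ± SEM of three experiments; one-way ANOVA with Dunnett's test.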

SH-SY5Y [18] = experiment: Antioxidant activity in human SH-SY5Y cells assessed as reduction in intracellular ROS formation at 2.5 uM incubated for 24 hrs followed by incubation with t-BuOOH for 30 mins by H2DCF-DA staining based fluorescence analysis; type: functional; settings: time 24.5 hrs
Summary of the method: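 SH-SY5Y (2×10^4 cells/well) exposed to 2.5 μM for 24 h, loaded with H2DCF-DA 30 min at room temperature, probe removed, then challenged with 50 μM t-BuOOH 30 min at room temperature. Fluorescence ex 485/em 535 nm, expressed as % ROS increase. Three independent experiments; one-way ANOVA with Dunnett's test.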

[19] = target: Amyloid-beta precursor protein (Homo sapiens) (UniProt P05067); experiment: Anti-oligomeric activity against Abeta42 (unknown origin) assessed as depletion of the formation of toxic HMW Abeta42 oligomers at 5 uM measured at day 7 from sample solubilization by capillary electrophoresis assay; settings: time 7.0 day
Summary of the method: (§5)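 Aβ42 stock diluted to 221 μM in 20 mM sodium phosphate pH 7.4 containing compound (ethanol stocks 1.53 mM). Capillary electrophoresis: BGE 80 mM sodium phosphate pH 7.4, 30 mbar × 3 s hydrodynamic injection, +12 kV, 25 °C, 200 nm detection. Oligomers assigned by effective mobility; HMW oligomer peak quantified semiquantitatively as normalised area %.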

[20] = Toxicity against Drosophila W1118 assessed as proportion of eclosed-flies at 1 uM measured after 72 hrs
Microglia [21] = experiment: Antiinflammatory activity against Sprague-Dawley rat microglial cells assessed as inhibition of LPS-induced IL-1 beta production at 1 to 5 uM pretreated with compound for 1 hr followed by LPS stimulation for 24 hrs by ELISA; type: functional, cell-based; settings: dose 1-5 µM, time 25.0 hrs; summary of the method: as §1
Drosophila [22] = experiment: Antioxidant activity in Spastin Drosophila (Tubulin/Gal4 RNAi DSpast) neurodegenerative model assessed as decrease in intracelluar ROS level in brain at 10 uM flies raised in compound-enriched food by DHE staining based fluorescence analysis; type: functional, organism-based; summary of the method: as §3
[23] = target: Amyloid-beta precursor protein (Homo sapiens) (UniProt P05067); experiment: Anti-oligomeric activity against Abeta42 (unknown origin) assessed as depletion of the formation of toxic HMW Abeta42 oligomers at 1 uM measured at day 7 to 10 from sample solubilization by capillary electrophoresis assay; settings: time 7-10 day; summary of the method: as §5
SH-SY5Y [24] = experiment: Cytotoxicity against human SH-SY5Y cells assessed as decrease in cell viability at >5 uM incubated for 24 hrs by MTT assay; type: toxicity, cell-based
Summary of the method: (§6)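 SH-SY5Y, 2×10^4 cells/well, grown 24 h then exposed 24 h (1.25–40 μM) at 37 °C, 5% CO2. MTT 0.5 mg/mL in HBSS for 2 h, washed, formazan dissolved in isopropanol, read at 570 nm (reference 690 nm).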

Drosophila [25] = experiment: Effect on CAT transcript expression in Spastin Drosophila (Tubulin/Gal4 RNAi DSpast) neurodegenerative model at 10 uM flies raised in compound-enriched food by real-time PCR analysis; type: functional
Summary of the method: (§7)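 Total RNA from 5 third-instar Spastin-RNAi larvae raised on standard or compound-enriched food; Tubulin-Gal4/+ as control line. One-step SYBR RT-qPCR normalised to Rp49 by the 2^−ΔΔCt method. n = 3 experiments; one-way ANOVA, Tukey's test.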

Drosophila [26] = experiment: Downregulation of SOD1 transcript expression in Spastin Drosophila (Tubulin/Gal4 RNAi DSpast) neurodegenerative model at 10 uM flies raised in compound-enriched food by real-time PCR analysis; type: functional; summary of the method: as §7
[27] = Effect on TNF-alpha release in Sprague-Dawley rat microglial cells at 5 uM by ELISA; type: toxicity, cell-based; settings: microglia; summary of the method: as §1
Microglia [28] = experiment: Antiinflammatory activity against Sprague-Dawley rat microglial cells assessed as downregulation of TNF-alpha mRNA expression at 5 uM pretreated with compound for 1 hr followed by LPS stimulation for 6 hrs by real-time PCR analysis; type: functional, cell-based; settings: time 7.0 hrs; summary of the method: as §4
Drosophila [29] = experiment: Downregulation of Nrf2 transcript expression in Spastin Drosophila (Tubulin/Gal4 RNAi DSpast) neurodegenerative model at 10 uM flies raised in compound-enriched food by real-time PCR analysis; type: functional; summary of the method: as §7
[30] = Toxicity against Drosophila W1118 assessed as proportion of eclosed-flies at 20 uM measured after 72 hrs
Microglia [31] = experiment: Antiinflammatory activity against Sprague-Dawley rat microglial cells assessed as downregulation of TNF-alpha mRNA expression at 10 uM pretreated with compound for 1 hr followed by LPS stimulation for 6 hrs by real-time PCR analysis; type: functional, cell-based; settings: time 7.0 hrs; summary of the method: as §4
Microglia [32] = experiment: Antiinflammatory activity against Sprague-Dawley rat microglial cells assessed as downregulation of NLRP3 mRNA expression at 10 uM pretreated with compound for 1 hr followed by LPS stimulation for 6 hrs by real-time PCR analysis; type: functional, cell-based; settings: time 7.0 hrs; summary of the method: as §4
SH-SY5Y [33] = experiment: Cytotoxicity against human SH-SY5Y cells assessed as effect on cell viability at 1.25 to 40 uM incubated for 24 hrs by MTT assay; type: toxicity, cell-based; settings: dose 1.25-40 µM; summary of the method: as §6
Microglia [34] = experiment: Antiinflammatory activity against Sprague-Dawley rat microglial cells assessed as downregulation of IL-1 beta mRNA expression at 10 uM pretreated with compound for 1 hr followed by LPS stimulation for 6 hrs by real-time PCR analysis; type: functional, cell-based; settings: time 7.0 hrs; summary of the method: as §4

Amyloid-beta precursor protein (Homo sapiens), sequence (P05067 whole entry): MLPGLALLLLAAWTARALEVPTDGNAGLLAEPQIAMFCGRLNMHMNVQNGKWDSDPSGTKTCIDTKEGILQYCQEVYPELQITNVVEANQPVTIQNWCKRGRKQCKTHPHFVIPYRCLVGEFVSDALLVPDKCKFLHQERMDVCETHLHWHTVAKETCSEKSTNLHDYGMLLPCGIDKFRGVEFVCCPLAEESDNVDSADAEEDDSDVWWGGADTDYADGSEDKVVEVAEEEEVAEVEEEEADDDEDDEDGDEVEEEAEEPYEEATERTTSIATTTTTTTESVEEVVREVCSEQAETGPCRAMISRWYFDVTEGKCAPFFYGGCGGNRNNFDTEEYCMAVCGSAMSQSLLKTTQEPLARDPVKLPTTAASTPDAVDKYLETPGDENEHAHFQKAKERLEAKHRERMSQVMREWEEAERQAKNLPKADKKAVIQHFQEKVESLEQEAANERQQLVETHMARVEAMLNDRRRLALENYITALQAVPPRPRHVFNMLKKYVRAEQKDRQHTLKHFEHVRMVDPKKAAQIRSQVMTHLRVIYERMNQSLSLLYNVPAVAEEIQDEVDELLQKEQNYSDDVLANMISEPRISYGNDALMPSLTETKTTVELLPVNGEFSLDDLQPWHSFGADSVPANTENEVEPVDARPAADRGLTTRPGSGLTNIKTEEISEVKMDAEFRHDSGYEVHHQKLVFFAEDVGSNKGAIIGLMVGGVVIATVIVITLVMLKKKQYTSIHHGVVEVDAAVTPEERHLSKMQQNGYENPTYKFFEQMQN
Keap1/Nrf2 (Homo sapiens), sequence (Q14145 whole entry, looked up): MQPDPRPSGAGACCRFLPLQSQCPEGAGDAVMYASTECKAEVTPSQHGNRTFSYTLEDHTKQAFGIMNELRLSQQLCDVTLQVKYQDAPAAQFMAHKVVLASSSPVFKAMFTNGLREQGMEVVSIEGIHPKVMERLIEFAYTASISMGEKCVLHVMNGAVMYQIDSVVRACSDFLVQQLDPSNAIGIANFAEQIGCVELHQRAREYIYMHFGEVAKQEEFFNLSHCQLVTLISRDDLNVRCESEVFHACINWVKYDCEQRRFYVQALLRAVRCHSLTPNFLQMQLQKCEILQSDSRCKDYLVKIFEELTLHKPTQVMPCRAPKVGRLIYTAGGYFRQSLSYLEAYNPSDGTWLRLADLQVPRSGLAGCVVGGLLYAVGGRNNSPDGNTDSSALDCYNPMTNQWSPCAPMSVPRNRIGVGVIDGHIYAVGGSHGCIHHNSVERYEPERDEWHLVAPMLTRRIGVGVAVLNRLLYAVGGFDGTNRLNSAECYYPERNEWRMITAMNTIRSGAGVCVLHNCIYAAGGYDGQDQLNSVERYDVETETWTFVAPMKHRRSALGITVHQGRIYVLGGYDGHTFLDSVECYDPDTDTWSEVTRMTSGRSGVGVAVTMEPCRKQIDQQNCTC
Keap1/Nrf2 (Homo sapiens), sequence (Q16236 whole entry, looked up): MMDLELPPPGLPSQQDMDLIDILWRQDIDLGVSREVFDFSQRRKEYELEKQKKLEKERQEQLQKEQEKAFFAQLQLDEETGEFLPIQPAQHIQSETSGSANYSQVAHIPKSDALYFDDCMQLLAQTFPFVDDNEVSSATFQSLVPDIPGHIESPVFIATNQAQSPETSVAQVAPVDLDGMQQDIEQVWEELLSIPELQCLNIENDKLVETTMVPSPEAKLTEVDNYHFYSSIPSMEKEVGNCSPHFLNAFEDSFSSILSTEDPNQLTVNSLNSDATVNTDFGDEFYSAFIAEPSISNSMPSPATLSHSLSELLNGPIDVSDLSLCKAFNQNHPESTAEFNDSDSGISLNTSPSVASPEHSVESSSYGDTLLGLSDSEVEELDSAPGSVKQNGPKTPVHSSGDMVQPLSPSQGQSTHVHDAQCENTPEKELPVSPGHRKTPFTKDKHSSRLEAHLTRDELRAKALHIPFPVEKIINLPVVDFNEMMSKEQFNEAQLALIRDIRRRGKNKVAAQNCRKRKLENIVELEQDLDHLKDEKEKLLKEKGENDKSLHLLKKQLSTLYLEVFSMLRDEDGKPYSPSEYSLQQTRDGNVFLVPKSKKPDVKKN

In the case of `COc1ccc(/C=C/C(=O)/C(CC(=O)O)=C(O)/C=C/c2ccc(OC)cc2)cc1` (mixture of isomers), the Activity (Microglia [1]) is reported as “inactive”, the Activity (Microglia [2]) is reported as “inactive” and the Activity [3] is reported as “Non-Toxic”. For the same compound, the Activity [4] was “Non-Toxic” and the Activity (Microglia [5]) was “Non-Toxic”.
In the case of `CCOC(=O)Cn1cc(C/C(C(=O)/C=C/c2ccc(OC)cc2)=C(O)\C=C\c2ccc(OC)cc2)nn1`, the Activity [6] is reported as 68.373%, the Activity (Drosophila [7]) is reported as “Active” and the Activity (Microglia [8]) is reported as “Active”. For the same compound, the Activity [9] was 94.732%, the MTC [10] was 10 µM and the Activity [11] was 81.642%. For the same compound, the Activity (Microglia [12]) was “Active”, the Activity [13] was “Non-Toxic” and the Activity ([14]; filed as activator) was “Active”. For the same compound, the Activity (Microglia [15]) was “Toxic”, the Activity (Microglia [16]) was “Active” and the Activity (SH-SY5Y [17]) was “Active”. For the same compound, the inhibition at 2.5 µM (SH-SY5Y [18]) was 28%, the Activity [19] was “Active” and the Activity [20] was 94.037%. For the same compound, the Activity (Microglia [21]) was “Active”, the Activity (Drosophila [22]) was “Active” and the Activity [23] was “Active”. For the same compound, the Activity (SH-SY5Y [24]) was “Toxic”, the Activity (Drosophila [25]) was “inactive” and the inhibition (Drosophila [26]) was “Active”. For the same compound, the Activity [27] was “Non-Toxic”, the Activity (Microglia [28]) was “Active” and the inhibition (Drosophila [29]) was “Active”. The Activity [30] was 83.806%.
For `COc1ccc(/C=C/C(=O)/C=C(O)/C=C/c2ccc(OC)cc2)cc1`, the Activity (Microglia [1]) was “inactive”, the Activity (Microglia [31]) was “inactive” and the Activity (Microglia [2]) was “inactive”. The Activity (Microglia [32]) was “inactive”, the Activity [3] was “Non-Toxic” and the Activity [14] was “inactive”. The Activity [4] was “Non-Toxic”, the Activity (SH-SY5Y [17]) was “inactive” and the Activity (SH-SY5Y [18]) was “inactive”. For the same compound, the Activity [19] was “inactive”, the Activity (SH-SY5Y [33]) was “Non-Toxic” and the Activity (Microglia [34]) was “inactive”. The Activity (Microglia [5]) was “Non-Toxic”.
